# Most compounds without a hit are left out; they make up all but 1.6% or so of the library.
# PAD4 FP inh – PAD4 (human) enzyme inhibition; inhibition, % at 6.36 µM; Q9UM07; recombinant PAD4, RCA probe fluorescence polarization; 330,000 compounds, 0.41% hits;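 active = percent inhibition above a cutoff equal to the mean of all tested compounds plus 3 SD, cut at about 15% in these data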;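 also: 0% = PAD4 with RCA probe and DMSO and 100% = probe without PAD4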
# GASC-1 inh – blocks human GASC-1 demethylase activity. AID 2099. inhibition, % at 2.35 µM. Q9H3R0. GST-JMJD2C(1-420) H3K9me3 demethylation, DELFIA europium. 330,000 compounds, 0.069% hits;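 active = more than half of a compound's replicate wells show inhibition beyond 50%, single wells judged on their own value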;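 also: signal counts dimethyl H3K9 product captured on neutravidin plate; 0% = median of DMSO wells and 100% = 0.3 times that DMSO median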
# Target sequence (Q9H3R0 1-420 limits assumed): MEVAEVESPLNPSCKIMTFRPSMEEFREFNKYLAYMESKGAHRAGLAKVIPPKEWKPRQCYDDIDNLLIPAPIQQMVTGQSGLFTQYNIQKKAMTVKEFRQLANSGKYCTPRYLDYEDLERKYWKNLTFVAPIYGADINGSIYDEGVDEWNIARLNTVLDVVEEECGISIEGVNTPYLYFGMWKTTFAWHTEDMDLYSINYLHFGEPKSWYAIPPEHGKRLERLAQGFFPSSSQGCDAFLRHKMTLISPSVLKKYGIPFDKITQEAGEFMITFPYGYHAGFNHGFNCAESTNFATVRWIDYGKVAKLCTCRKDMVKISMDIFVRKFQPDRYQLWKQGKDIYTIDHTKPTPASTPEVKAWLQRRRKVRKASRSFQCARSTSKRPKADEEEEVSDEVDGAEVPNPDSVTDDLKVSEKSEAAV
# GSTO1 counter – GSTO1 inhibition, counter-screen for RBBP9 inhibitors; 300,000 compounds, 1.1% hits; inhibition, % at 5.96 µM; recombinant GSTO1, activity-based probe fluorescence polarization; P78417; AID 1974;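 active = inhibition above the campaign mean inhibition plus 3 SD, cut at about 35% in these data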;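 also: 0% = GSTO1-1 with DMSO and 100% = wells lacking GSTO1-1 enzyme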
# Apaf-1 inh – human Apaf-1 inhibition | reconstituted apoptosome caspase-3 activity, DEVD-Rh110 fluorescence | inhibition, % at 20 µM | 330,000 compounds, 0.71% hits | O14727; active = inhibition of at least 40% at 20 µM;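 also: plate controls were DMSO wells for no effect and DEVD-CHO caspase inhibitor wells for full effect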
#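 Medium: Hepes buffer, pH 7.5 / System: biochemical Apaf-1 apoptosome reconstitution / Measured by: Rh110 fluorescence, excitation 480 nm, emission 540 nm / Times: compound with Apaf-1, dATP, procaspase-3 30 min, then 50 min reaction, room temperature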
# UBC9 SUMO inh – SUMOylation inhibition. HTRF SUMOylation assay, SAE1/SAE2 + UBC9, in vitro. inhibition, % at 35 µM. 290,000 compounds, 0.36% hits; in the data active = inhibition above about 50%, passing the limit was not always enough
# Target sequence (P63279 whole entry, looked up): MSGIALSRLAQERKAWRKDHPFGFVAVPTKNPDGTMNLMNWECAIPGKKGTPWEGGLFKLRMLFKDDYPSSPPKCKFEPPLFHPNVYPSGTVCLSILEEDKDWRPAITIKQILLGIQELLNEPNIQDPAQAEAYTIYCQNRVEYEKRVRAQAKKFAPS
# TDP2 inh – blocks human TDP2 phosphodiesterase activity; 370,000 compounds, 0.34% hits; O95551; recombinant TDP2, T5PNP hydrolysis, p-nitrophenol absorbance 415 nm; inhibition, % at 12.8 µM;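 active = inhibition above the mean of all tested compounds plus 3 SD, set per campaign, cut at about 25% in these data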;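 also: 0% = DMSO with enzyme and 100% = buffer with substrate but no TDP2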
#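 System – recombinant human TDP2 · Quantity – TDP2 enzyme at 120 nM final · Doses – single concentration, 12.8 µM nominal, with 1% DMSO · Incubation – 2 h at 37 °C · Measured by – epi absorbance of p-nitrophenol freed from T5PNP by hydrolysis · Read-out – % inhibition relative to enzyme-containing and enzyme-free wells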
# GSTO1 inh conf – confirmation of human GSTO1 inhibitors. 2,400 compounds, 54% hits. recombinant GSTO1, probe fluorescence polarization. inhibition, % at 5.96 µM. AID 2176. shares compounds with GSTO1 counter;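 active = inhibition above the primary screen's cutoff, its mean inhibition plus 3 SD, cut at about 35% in these data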;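 also: loss of polarization as inhibitors block binding of rhodamine sulfonate ester activity probe; 0% = GSTO1 with DMSO and 100% = wells lacking GSTO1 enzyme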
# GSTO1 recomb ABPP – GSTO1 (human) inhibition by gel ABPP | recombinant GSTO1, gel ABPP SE-Rh probe fluorescence | AID 463110 | 130 compounds, 30% hits | inhibition, % at 1 µM | shares compounds with GSTO1 counter;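 active = inhibition of the enzyme GSTO1 above about 75%, limit read from the data; inactive = inhibition below that limit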
# The depositor's hits bear a star; u = inconclusive; x = no result given.
SMILES,PAD4 FP inh,GASC-1 inh,GSTO1 counter,Apaf-1 inh,UBC9 SUMO inh,TDP2 inh,GSTO1 inh conf,others
O=C(Nc1nc(-c2ccco2)c(-c2ccco2)s1)c1cnccn1,-10,4,45*,26,x,3,10,
COC(CN(C(=O)CCl)C(C(=O)NC1CCCCC1)c1ccc(Cl)cc1)OC (stereo not drawn),0,3,73*,-6,2,-4,98*,GSTO1 recomb ABPP=52
COc1ccc(N(C(=O)CCl)C(C(=O)NCCc2ccccc2)c2cccs2)cc1 (stereo not drawn),14,7,93*,x,4,-3,98*,GSTO1 recomb ABPP=94*
O=C(O)COc1cnc2ccccc2n1,-4,0,-4,-1,18,-4,x,
O=C(Oc1ccc(-c2cnc3ccccc3n2)cc1)c1cccc([N+](=O)[O-])c1,13,-4,2,1,-12,-3,x,
Cc1ccc(-c2noc(CSc3nnnn3C3CCCCC3)n2)cc1,-1,-2,40*,16,-5,5,33,
N#Cc1ccc2c(=O)n(-c3ccccc3)sc2c1,x,x,x,x,x,7,x,
COC(=O)c1ccccc1NC(=O)C1CCN(S(=O)(=O)c2cc(C)ccc2OC)CC1,-5,-5,74*,3,4,-3,1,
O=C(CSc1nnc(-c2ccco2)o1)c1ccc([N+](=O)[O-])cc1,-10,u,47*,-8,14,8,24,
COc1cc2ccccc2nn1,5,-3,4,-6,23,-2,x,
CCn1c(-c2ccccc2Cl)nn(CC(=O)Nc2cc(Cl)ccc2Cl)c1=S,1,-5,38*,10,22,2,21,
Clc1cccc(Cl)c1/C=N\Nc1nccs1,0,5,0,-13,-4,3,x,
CC(=O)c1c(C)nc(-c2ccc(Cl)cc2)nc1N=CN(C)C,-4,0,38*,16,20,-13,16,
C=CCSC1=N/C(=C\C=C\c2ccco2)C(=O)S1,-1,-2,45*,30,43,7,19,
C=C1c2cccc(O)c2C(O)=C2C(=O)[C@]3(O)C(O)=C(C(N)=O)C(=O)[C@@H](N(C)C)[C@@H]3[C@@H](O)[C@H]12,-10,-1,63*,-3,93*,22,70*,
Cc1c(C#N)c(NC(=O)CCl)n(Cc2ccccc2)c1C,0,-6,86*,7,4,3,91*,
CCc1ccc[n+](-c2nc3ccccc3nc2C(=C=[N-])C#N)c1,-12,7,53*,-8,30,2,42*,
COC(=O)C1CN(C2CCCC2)CCS(=O)(=O)N1Cc1ccccc1 (stereo not drawn),x,x,x,x,x,2,x,
CN(O)/C=c1/ccc2c(n1)C(=O)C=CC=2,-9,-4,64*,-2,-29,-3,21,
CN(CCO)c1cccc2c1S(=O)(=O)N(Cc1cn(Cc3ccc(Cl)cc3)nn1)Cc1ccccc1O2,x,x,x,x,x,-4,x,
CCn1cc(NC(=O)CCl)c(C)n1,0,1,72*,-4,0,x,81*,
Cc1ccc(C(=O)CNc2cc(C)ccc2C)cc1,-2,4,2,10,-7,-1,x,
COc1cccc(C(=O)Nc2nc(-c3ccc(S(=O)(=O)N4CCOCC4)cc3)cs2)c1,-1,-12,-10,13,-42,0,x,
CCOC(=O)C1=C(C)OC(N)=C(C#N)C1c1cc2c(cc1[N+](=O)[O-])OCO2 (stereo not drawn),-11,-12,46*,17,42,-6,17,
CC(=O)c1c(C)oc2c1C(=O)c1ccccc1C2=O,-19,-5,46*,x,11,5,56*,
SMILES,PAD4 FP inh,GASC-1 inh,GSTO1 counter,Apaf-1 inh,UBC9 SUMO inh,TDP2 inh,GSTO1 inh conf,others
CN(C)c1ccc2c(O)cc(=O)n(C)c2c1,-6,9,21,-8,20,20,x,
CC1(C(=O)Nc2cccc(C(F)(F)F)c2)CO1 (stereo not drawn),0,-15,68*,3,1,x,85*,GSTO1 recomb ABPP=19
Oc1cc(O)c2c(c1)O[C@H](c1ccc(O)c(O)c1)[C@H](O)C2,-2,9,40*,0,6,2,7,
COCCn1cnnc1SCC(=O)c1ccc(S(=O)(=O)N2CCCC2)cc1,-7,12,61*,13,21,3,61*,
COCC(C)NC(=O)NC(=O)c1ccc(Cl)cc1 (stereo not drawn),-5,10,7,-3,-14,-8,x,
Oc1ccccc1Oc1ncc(Br)c(Cl)n1,-1,-36,49*,4,1,24,4,
O=C(OC12CCCN(C1)/C(=C/c1cccc(Cl)c1)C2)c1ccc(Cl)cc1 (stereo not drawn),x,x,x,x,x,-2,x,
O=C(CN1CCCC1)N/N=C/c1c(O)ccc2ccccc12,-12,2,38*,4,-1,-8,5,
O=C(NCCN1CCOCC1)NC1(C(F)(F)F)Oc2ccc(Cl)cc2O1 (stereo not drawn),-4,29,49*,x,5,1,6,
O=C(Nc1ccc(F)cc1)OCc1cn(Cc2cccc(Cl)c2)nn1,x,x,x,x,x,-2,x,
O=C1c2ccccc2-c2onc3ccc(Oc4ccccc4)c1c23,-43,-6,6,22,20,18,x,
CN(Cc1ccccc1)C(=O)CC(c1ccccc1)c1cc(Cl)ccc1O (stereo not drawn),-3,2,58*,36,-43,4,3,
CN(C(=O)CCn1nnc(-c2cccs2)n1)C1CCCCC1,x,x,x,x,x,-2,x,
CCCCNC1=CC(=O)C(NCCCC)=CC1=O,x,x,x,x,x,7,x,
CCCc1ccc(OCc2ccc(C(=O)O)o2)c(OC)c1,-3,0,-1,2,0,6,x,
CN1C/C(=C/c2ccccc2)N2C(=O)C[C@@H](c3ccccc3)N=C12,x,x,x,x,x,2,x,
Cc1ccc(CN2CCCCC(NC(=O)c3ccccc3C)C2=O)cc1 (stereo not drawn),x,x,x,x,x,7,x,
Cc1cc([N+](=O)[O-])c2c(c1C)C1C=CCC1C(c1ccccn1)N2 (stereo not drawn),-1,3,52*,9,5,x,10,
CC(C)c1cc(=O)oc2c3c4c(cc12)CCCN4CCC3,-7,0,-5,-2,32,-3,x,
Cc1ccc(-c2ccc(/C=N\NC(=O)c3cc4c(ccc5ccccc54)o3)o2)cc1[N+](=O)[O-],-1,0,-4,9,22,0,x,
C[C@H](O)[C@@H]1CN2CCc3c([nH]c4c(-c5ccc6c(c5)OCO6)cccc34)[C@@H]2C[C@@H]1N(C)C(=O)Nc1ccccc1,x,x,x,x,x,1,x,

# High-throughput results from PubChem BioAssay.
